Reference: ChEMBL document CHEMBL1154150, “Synthesis and anticonvulsant activity of some new bishydrazones derived from 3,4-dipropyloxythiophene” (Eur J Med Chem, 2009)
Calls of active or inactive are those of the source. The rule behind the calls is not given here.

How the values were obtained:
Mus musculus [1] = assay: Neurotoxicity in CF1 mouse at 30 mg/kg, ip after 0.5 hrs by rotarod test; type: toxicity, organism-based; design: dose 30 mg/kg, route intraperitoneal; details: in vivo
Summary of the method: (§1)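 Rotorod neurotoxicity in male CF-1 mice (18–25 g) after i.p. compound in 0.5% methyl cellulose/water or PEG 200 at 30, 100 or 300 mg/kg; reported as number showing toxicity/number tested.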

Mus musculus [2] = assay: Anticonvulsant activity in CF1 mouse assessed as protection against subcutaneous metrazole-induced seizures at 300 mg/kg, ip after 4 hrs; type: functional, organism-based; design: dose 300 mg/kg
Mus musculus [3] = assay: Anticonvulsant activity in CF1 mouse assessed as protection against maximal electroshock-induced seizures at 300 mg/kg, ip after 0.5 hrs; type: functional, organism-based; design: dose 300 mg/kg
Summary of the method: (§2)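 Male CF-1 albino mice (18–25 g), dosed i.p. at 30, 100 or 300 mg/kg in 0.5% methyl cellulose/water or PEG 200 (0.01 ml/g); tested at intervals after dosing; protection = abolition of hind limb tonic extensor component of MES seizure; scored as protected/tested.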

Mus musculus [4] = assay: Neurotoxicity in CF1 mouse at 100 mg/kg, ip after 0.5 hrs by rotarod test; type: toxicity, organism-based; design: dose 100 mg/kg, route intraperitoneal; details: in vivo; summary of the method: as §1
Mus musculus [5] = assay: Anticonvulsant activity in CF1 mouse assessed as protection against subcutaneous metrazole-induced seizures at 100 mg/kg, ip after 0.5 hrs; type: functional, organism-based; design: dose 100 mg/kg
Mus musculus [6] = assay: Neurotoxicity in CF1 mouse at 100 mg/kg, ip after 4 hrs by rotarod test; type: toxicity, organism-based; design: dose 100 mg/kg, route intraperitoneal; details: in vivo; summary of the method: as §1
Mus musculus [7] = assay: Anticonvulsant activity in CF1 mouse assessed as protection against subcutaneous metrazole-induced seizures at 30 mg/kg, ip after 0.5 hrs; type: functional, organism-based; design: dose 30 mg/kg
Mus musculus [8] = assay: Neurotoxicity in CF1 mouse at 300 mg/kg, ip after 4 hrs by rotarod test; type: toxicity, organism-based; design: dose 300 mg/kg, route intraperitoneal; details: in vivo; summary of the method: as §1
Mus musculus [9] = assay: Anticonvulsant activity in CF1 mouse assessed as protection against subcutaneous metrazole-induced seizures at 300 mg/kg, ip after 0.5 hrs; type: functional, organism-based; design: dose 300 mg/kg
Mus musculus [10] = assay: Anticonvulsant activity in CF1 mouse assessed as protection against maximal electroshock-induced seizures at 100 mg/kg, ip after 4 hrs; type: functional, organism-based; design: dose 100 mg/kg; summary of the method: as §2
Mus musculus [11] = assay: Anticonvulsant activity in CF1 mouse assessed as protection against maximal electroshock-induced seizures at 30 mg/kg, ip after 0.5 hrs; type: functional, organism-based; design: dose 30 mg/kg; summary of the method: as §2
Mus musculus [12] = assay: Anticonvulsant activity in CF1 mouse assessed as protection against subcutaneous metrazole-induced seizures at 30 mg/kg, ip after 4 hrs; type: functional, organism-based; design: dose 30 mg/kg
Mus musculus [13] = assay: Anticonvulsant activity in CF1 mouse assessed as protection against maximal electroshock-induced seizures at 300 mg/kg, ip after 4 hrs; type: functional, organism-based; design: dose 300 mg/kg; summary of the method: as §2
Mus musculus [14] = assay: Neurotoxicity in CF1 mouse at 30 mg/kg, ip after 4 hrs by rotarod test; type: toxicity, organism-based; design: dose 30 mg/kg, route intraperitoneal; details: in vivo; summary of the method: as §1
Mus musculus [15] = assay: Anticonvulsant activity in CF1 mouse assessed as protection against maximal electroshock-induced seizures at 100 mg/kg, ip after 0.5 hrs; type: functional, organism-based; design: dose 100 mg/kg; summary of the method: as §2
Mus musculus [16] = assay: Neurotoxicity in CF1 mouse at 300 mg/kg, ip after 0.5 hrs by rotarod test; type: toxicity, organism-based; design: dose 300 mg/kg, route intraperitoneal; details: in vivo; summary of the method: as §1
Mus musculus [17] = assay: Anticonvulsant activity in CF1 mouse assessed as protection against maximal electroshock-induced seizures at 30 mg/kg, ip after 4 hrs; type: functional, organism-based; design: dose 30 mg/kg; summary of the method: as §2
Mus musculus [18] = assay: Anticonvulsant activity in CF1 mouse assessed as protection against subcutaneous metrazole-induced seizures at 100 mg/kg, ip after 4 hrs; type: functional, organism-based; design: dose 100 mg/kg
Mus musculus [19] = assay: Anticonvulsant activity in CF1 mouse assessed as protection against 6 Hz electric shock-induced seizures at 100 mg/kg, ip after 2 hrs; type: functional, organism-based; design: dose 100 mg/kg
Summary of the method: (§3)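 Male CF-1 albino mice (18–25 g), compound suspended in 0.5% methyl cellulose/water or PEG 200, given i.p.; four mice per time point (0.25, 0.5, 1.0, 2.0, 4 h) challenged via corneal electrodes at 6 Hz, 32 mA for 3 s, current eliciting psychomotor seizure in 97% of animals; reported as protected/tested.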

Mus musculus [20] = assay: Anticonvulsant activity in CF1 mouse assessed as protection against 6 Hz electric shock-induced seizures at 100 mg/kg, ip after 0.25 hrs; type: functional, organism-based; design: dose 100 mg/kg; summary of the method: as §3
Mus musculus [21] = assay: Anticonvulsant activity in CF1 mouse assessed as protection against 6 Hz electric shock-induced seizures at 100 mg/kg, ip after 4 hrs; type: functional, organism-based; design: dose 100 mg/kg; summary of the method: as §3
Mus musculus [22] = assay: Anticonvulsant activity in CF1 mouse assessed as protection against 6 Hz electric shock-induced seizures at 100 mg/kg, ip after 1 hr; type: functional, organism-based; design: dose 100 mg/kg; summary of the method: as §3

| SMILES | Activity (Mus musculus [1]) | Activity (Mus musculus [2]) | Activity (Mus musculus [3]) | Activity (Mus musculus [4]) | Activity (Mus musculus [5]) | Activity (Mus musculus [6]) | Activity (Mus musculus [7]) | Activity (Mus musculus [8]) | Activity (Mus musculus [9]) | Activity (Mus musculus [10]) | Activity (Mus musculus [11]) | Activity (Mus musculus [12]) | Activity (Mus musculus [13]) | Activity (Mus musculus [14]) | Activity (Mus musculus [15]) | Activity (Mus musculus [16]) | Activity (Mus musculus [17]) | Activity (Mus musculus [18]) | Activity (Mus musculus [20]) | Activity (Mus musculus [21]) | also measured |
| --- | --- | --- | --- | --- | --- | --- | --- | --- | --- | --- | --- | --- | --- | --- | --- | --- | --- | --- | --- | --- | --- |
| CCCOc1c(C(=O)N/N=C(\C)c2ccc[nH]2)sc(C(=O)N/N=C(\C)c2ccc[nH]2)c1OCCC | Non-toxic | inactive | inactive | Non-toxic | inactive | Non-toxic | inactive | Non-toxic | inactive | inactive | inactive | inactive | inactive | Non-toxic | inactive | Non-toxic | inactive | inactive |  |  |  |
| CCCOc1c(C(=O)N/N=C(\C)c2ccccn2)sc(C(=O)N/N=C(\C)c2ccccn2)c1OCCC | Non-toxic | inactive | inactive | Non-toxic | inactive | Non-toxic | inactive | Non-toxic | inactive | inactive | inactive | inactive | inactive | Non-toxic | inactive | Non-toxic | inactive | inactive |  |  |  |
| CCCOc1c(C(=O)N/N=C(\C)c2c[nH]c3ccccc23)sc(C(=O)N/N=C(\C)c2c[nH]c3ccccc23)c1OCCC | Non-toxic | inactive | inactive | Non-toxic | inactive | Non-toxic | inactive | Non-toxic | inactive | inactive | inactive | inactive | inactive | Non-toxic | inactive | Non-toxic | inactive | inactive |  |  |  |
| CCCOc1c(C(=O)NN=C2CCCCCC2)sc(C(=O)NN=C2CCCCCC2)c1OCCC | Non-toxic | inactive | inactive | Non-toxic | inactive | Non-toxic | inactive | Non-toxic | inactive | inactive | inactive | inactive |  | Non-toxic | inactive | Non-toxic | inactive | inactive | inactive | inactive | Activity (Mus musculus [19]): inactive; Activity (Mus musculus [22]): inactive |
| CCCOc1c(C(=O)N/N=C(\C)c2cccs2)sc(C(=O)N/N=C(\C)c2cccs2)c1OCCC | Non-toxic |  | inactive | Non-toxic | inactive | Non-toxic | inactive | Non-toxic | inactive | inactive | inactive | inactive |  | Non-toxic | inactive | Non-toxic | inactive | inactive | inactive |  |  |
| CCCOc1c(C(=O)N/N=C\c2ccccc2)sc(C(=O)N/N=C/c2ccccc2)c1OCCC | Non-toxic |  | inactive | Non-toxic | inactive | Non-toxic | inactive | Non-toxic | inactive | inactive | inactive | inactive | inactive | Non-toxic | inactive | Non-toxic | inactive | inactive | inactive | inactive | Activity (Mus musculus [19]): inactive |
| CCCOc1c(C(=O)N/N=C/c2ccc3c(c2)c2ccccc2n3CC)sc(C(=O)N/N=C/c2ccc3c(c2)c2ccccc2n3CC)c1OCCC | Non-toxic | inactive | inactive | Toxic | inactive | Non-toxic | inactive | Non-toxic | inactive | inactive | inactive | inactive | inactive | Non-toxic | inactive | Toxic | inactive | inactive |  |  |  |
| CCCOc1c(C(=O)NN=C(C)C)sc(C(=O)NN=C(C)C)c1OCCC | Non-toxic | inactive | inactive | Non-toxic | inactive | Non-toxic | inactive | Non-toxic | inactive | inactive | inactive | inactive | inactive | Non-toxic | inactive | Toxic | inactive | inactive |  |  |  |
| CCCOc1c(C(=O)N/N=C/c2ccc(-c3ccccc3)cc2)sc(C(=O)N/N=C/c2ccc(-c3ccccc3)cc2)c1OCCC | Non-toxic | inactive | inactive | Toxic | inactive | Non-toxic | inactive | Non-toxic | inactive | inactive | inactive | inactive | inactive | Non-toxic | inactive | Toxic | inactive | inactive |  |  |  |
| CCCOc1c(C(=O)N/N=C\c2c[nH]c3ccccc23)sc(C(=O)N/N=C/c2c[nH]c3ccccc23)c1OCCC | Non-toxic | inactive | inactive | Toxic |  | Non-toxic | inactive | Non-toxic | inactive | inactive | inactive | inactive | inactive | Non-toxic | inactive | Toxic | inactive | inactive | inactive | inactive | Activity (Mus musculus [19]): inactive |
| CCCOc1c(C(=O)N/N=C\c2ccc3c(c2)Cc2ccccc2-3)sc(C(=O)N/N=C/c2ccc3c(c2)Cc2ccccc2-3)c1OCCC | Non-toxic | inactive | inactive |  |  | Non-toxic | inactive | Toxic | inactive | inactive | inactive | inactive | inactive | Non-toxic | inactive | Toxic | inactive | inactive | inactive | inactive |  |
